Experimental data pooled from the literature.
Protocols differ between the studies behind these lines.
Oprk1: Kappa-type opioid receptor (Oprk1, Mus musculus, UniProt P33534)
SLC6A2: Sodium-dependent noradrenaline transporter (SLC6A2, Homo sapiens, UniProt P23975)
CES2: Cocaine esterase (CES2, Homo sapiens, UniProt O00748)
FPR1: fMet-Leu-Phe receptor (FPR1, Homo sapiens, UniProt P21462)

Compound | target | read-out | action | technique | setting | measurement | result
CC(C)[C@H](CN1CCc2ccccc2C1)NC(=O)c1c(Cl)cncc1Cl | Oprk1 | ligand displacement | – | radioligand | – | Ki | 12.5 µM
CCOC(=O)[C@@]12C[C@@H]1[C@@H](n1cnc3c(Nc4ccccc4)nc(C#Cc4ccc(Cl)s4)nc31)[C@H](O)[C@@H]2O | SLC6A2 | ligand displacement | – | radioligand | – | Ki | 2.3 µM
CCCC[C@H](NC(C)=O)C(=O)N[C@H]1CC(=O)NCCCC[C@@H](C(=O)N[C@@H](C(=O)N2CCC[C@@H]2C(N)=O)C(C)C)NC(=O)[C@H](Cc2c[nH]c3ccccc23)NC(=O)[C@H](CCCN=C(N)N)NC(=O)[C@@H](Cc2ccc3ccccc3c2)NC(=O)[C@@H]2CCCN2C1=O | Melanocortin receptor 4 (MC4R, Homo sapiens, UniProt P32245) | cAMP | agonist | – | – | EC50 | > 1 µM
CC(=O)[C@H]1CC[C@H]2[C@@H]3CC=C4C[C@@H](O)CC[C@]4(C)[C@H]3CC[C@]12C | CES2 | enzyme activity | inhibitor | fluorescence | with preincubation | IC50 | > 100 µM
CCOC(=O)[C@@]12C[C@@H]1[C@@H](n1cnc3c(NCCCCCCc4ccccc4)nc(C#Cc4ccc(Cl)s4)nc31)[C@H](O)[C@@H]2O | SLC6A2 | ligand displacement | – | radioligand | – | Ki | 5.4 µM
O=C1NC(=O)C(c2ccccc2)(c2ccccc2)N1 | CES2 | enzyme activity | inhibitor | fluorescence | with preincubation | IC50 | > 100 µM
Cc1cccc(-c2nnc(N[C@@H](Cc3ccc(C#N)cc3)C(=O)N3CCc4ccccc43)o2)c1 | FPR1 | calcium signal | agonist | – | – | EC50 | 19.4 µM
OC[C@@]12C[C@@H]1[C@@H](n1cnc3c(N[C@@H](C4CCC4)C4CC4)nc(C#Cc4ccc(Cl)s4)nc31)[C@H](O)[C@@H]2O | SLC6A2 | ligand displacement | – | radioligand | – | Ki | 1.8 µM
O=C(CCNC(=O)CNC(=O)CC(c1ccccc1)(c1ccccc1)c1ccccc1)NC[C@H]1CCCN(Cc2ccc(F)cc2)C1 | Muscarinic acetylcholine receptor M5 (CHRM5, Homo sapiens, UniProt P08912) | ligand displacement | – | radioligand | cell membranes | IC50 | 19.4 µM
CC(C)[C@@H](CN1CCc2ccccc2C1)NC(=O)c1cccc(-c2cccc(C#N)c2)c1 | Oprk1 | ligand displacement | – | radioligand | – | Ki | 2.14 µM
CCOC(=O)[C@@]12C[C@@H]1[C@@H](n1cnc3c(NC4CC4)nc(C#Cc4ccc(Cl)s4)nc31)[C@H](O)[C@@H]2O | SLC6A2 | ligand displacement | – | radioligand | – | Ki | 3.7 µM
NCC(=O)O | ltaA (Aeromonas jandaei, UniProt O07051) | binding | – | absorbance | – | Kd | 11000 µM
N#CC[C@@]12C[C@@H]1[C@@H](n1cnc3c(NCc4cccc(Cl)c4)nc(C#Cc4ccc(Cl)s4)nc31)[C@H](O)[C@@H]2O | SLC6A2 | ligand displacement | – | radioligand | – | Ki | 4.1 µM
CN1C(=O)C(c2c(-c3ccc(Cl)cc3)[nH]c3c2c(=O)[nH]c(=O)n3C)c2ccccc21 (centres unmarked) | WD repeat-containing protein 91 (Homo sapiens, UniProt A4D1P6) | binding | – | SPR | – | Kd | 2 µM
CC(C)[C@H](CN1CCc2ccccc2C1)NC(=O)c1ccc([N+](=O)[O-])s1 | Oprk1 | ligand displacement | – | radioligand | – | Ki | 9.3 µM
COc1cc(Nc2c(C#N)cnc3cc(OCCCN4CCN(C)CC4)c(OC)cc23)c(Cl)cc1Cl | CES2 | enzyme activity | inhibitor | fluorescence | with preincubation | IC50 | 22 µM
N#Cc1ccc(C[C@@H](Nc2c(Nc3ccc(Br)cc3)c(=O)c2=O)C(=O)N2CCc3ccccc32)cc1 | FPR1 | calcium signal | agonist | – | – | EC50 | 32.8 µM
CCOC(=O)[C@@]12C[C@@H]1[C@@H](n1ccc3c(NCCCCc4ccccc4)nc(C#Cc4ccccc4)nc31)[C@H](O)[C@@H]2O | SLC6A2 | ligand displacement | – | radioligand | – | Ki | 1.5 µM
COc1cc2c(cc1OC)C(=O)/C(=C/c1ccc3ccccc3c1)C2 | CES2 | enzyme activity | inhibitor | fluorescence | with preincubation | IC50 | 10.4 µM
CCOC(=O)[C@@]12C[C@@H]1[C@@H](n1cnc3c(NCCCCCc4ccccc4)nc(C#Cc4ccc(Cl)s4)nc31)[C@H](O)[C@@H]2O | SLC6A2 | ligand displacement | – | radioligand | – | Ki | 0.82 µM
COc1cc2c(cc1OC)C(=O)/C(=C/c1ccc(C)c(C)c1)C2 | CES2 | enzyme activity | inhibitor | fluorescence | with preincubation | IC50 | > 100 µM
CCCCC[C@H](O)/C=C/[C@H]1C(=O)C[C@H](O)[C@@H]1C/C=C\CCCC(=O)O | Prostaglandin D2 receptor (PTGDR, Homo sapiens, UniProt Q13258) | G protein activation | agonist | BRET | – | EC50 | 0.00646 µM
CNc1nc(C#Cc2ccc(Cl)s2)nc2c1ncn2[C@H]1[C@H](O)[C@H](O)[C@]2(CC#N)C[C@H]12 | SLC6A2 | ligand displacement | – | radioligand | – | EC50 | 3.9 µM
CCc1ccccc1/C=C1\Cc2cc(OC)c(OC)cc2C1=O | CES2 | enzyme activity | inhibitor | fluorescence | with preincubation | IC50 | 1.48 µM
N#Cc1ccc(C[C@H](Nc2nnc(-c3cccc(Br)c3)o2)C(=O)N2CCc3ccccc32)cc1 | FPR1 | calcium signal | agonist | – | – | EC50 | 27 µM
CN1C(C(=O)Nc2ccccn2)=C(O)c2ccccc2S1(=O)=O | CES2 | enzyme activity | inhibitor | fluorescence | with preincubation | IC50 | > 100 µM
CC(C)[C@@H](CN1CCc2ccccc2C1)NC(=O)c1cccc(-c2ccc(F)cc2)c1 | Oprk1 | ligand displacement | – | radioligand | – | Ki | 13 µM
O=C(c1ccc(OCCN2CCCCC2)cc1)c1c(-c2ccc(O)cc2)sc2cc(O)ccc12 | CES2 | enzyme activity | inhibitor | fluorescence | with preincubation | IC50 | > 100 µM
O=c1cc(-c2ccc(O)cc2)oc2cc(O)cc(O)c12 | NACHT, LRR and PYD domains-containing protein 3 (NLRP3, Homo sapiens, UniProt Q96P20) | binding | – | SPR | – | Kd | 18.7 µM
